# Bioassay records deposited in PubChem BioAssay by Broad Institute.
# CAL PDZ FP-1: blocks peptide binding to human CAL PDZ domain; 330,000 tested, 0.02% active; Q9HD26; purified CAL PDZ, TMR-peptide fluorescence polarization, 1 h; inhibition, % at 20 µM;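 active means highest replicate inhibition of at least 40%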;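 further: plate controls were DMSO neutral control wells for no effect and unlabeled competitor peptide control wells for full effect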
#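 Assay system – tagged CAL PDZ protein CerCALP, purified · Timing – 1 h at RT · Compound – single point, 20 µM · Measured by – fluorescence polarization from S- and P-plane intensities, G-factor corrected · Evaluation – inhibition from polarization loss · Probe or stimulus – TMR reporter peptide T*-PRC34 · Buffer or medium – pH 7.4 phosphate-saline buffer, reducing agent, detergent, IgG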
# S100A4 MyoIIA: blocks human S100A4 binding to myosin IIA peptide | inhibition, % at 10.7 µM | S100A4/TAMRA-MyoIIA peptide fluorescence polarization | 360,000 tested, 0.14% active | AID 652163;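 active means mean inhibition of at least 70% across replicates, with every replicate also reaching that level; inconclusive means mean inhibition reaches 70% but some replicates fall short; inactive means mean inhibition below 70%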
#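 System – human S100A4 monomer protein, biochemical binding assay · Buffer or medium – Calcium-containing HEPES buffer, pH 7.2 · Timing – 5 min between mix addition and reading · Also added – TAMRA-labelled myosin IIA heavy-chain peptide probe, 5 nM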
# CDK5 p35 inh: blocks human CDK5/p35 kinase activity | Q00535+Q15078 | Recombinant CDK5/p35, ADP-Glo luminescence, 60 min | inhibition, % at 10 µM | 330,000 tested, 0.01% active;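 active means highest replicate inhibition of at least 50% and at least 75% of replicates reaching 50%; inconclusive means only one of the two criteria met; inactive means both criteria failed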;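 further: plate controls were DMSO neutral control for no effect and GW8510 at 10 µM for full effect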
# Target sequence (Q00535 whole entry, looked up): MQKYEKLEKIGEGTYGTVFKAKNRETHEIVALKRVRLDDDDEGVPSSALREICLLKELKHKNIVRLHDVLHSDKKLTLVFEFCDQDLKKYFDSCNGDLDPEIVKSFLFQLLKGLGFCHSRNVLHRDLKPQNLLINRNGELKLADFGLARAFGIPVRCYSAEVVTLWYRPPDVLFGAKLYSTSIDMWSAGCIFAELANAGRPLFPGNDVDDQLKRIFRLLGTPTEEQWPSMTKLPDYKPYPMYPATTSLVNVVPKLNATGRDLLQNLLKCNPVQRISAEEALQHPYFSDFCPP
# Target sequence (Q15078 whole entry, looked up): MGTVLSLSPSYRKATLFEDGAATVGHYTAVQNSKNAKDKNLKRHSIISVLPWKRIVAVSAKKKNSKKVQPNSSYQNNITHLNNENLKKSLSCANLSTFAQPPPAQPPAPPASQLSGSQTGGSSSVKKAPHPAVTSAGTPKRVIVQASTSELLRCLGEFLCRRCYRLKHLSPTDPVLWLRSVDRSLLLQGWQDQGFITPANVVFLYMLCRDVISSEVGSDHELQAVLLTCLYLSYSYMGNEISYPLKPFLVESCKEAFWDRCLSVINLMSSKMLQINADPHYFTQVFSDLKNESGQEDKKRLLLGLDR
# C2C12 statin: suppressors of simvastatin-induced myotoxicity in C2C12 myotubes. AID 602340. ATP luminescence, 48 h; scaled: DMSO 0, geranylgeraniol control 100. rescue of ATP level, % at 7.49 µM. 330,000 tested, 0.78% active;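 active means mean ATP rescue above about 67%, or every replicate alone reaching that limit, limit read from the data, passing the limit was not always enough; inconclusive means no clear call, values can overlap the other calls; inactive means mean under the limit and some replicate under it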;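 further: myotubes were challenged with 10 µM simvastatin during compound exposure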
# dFosB act-1: enhances mouse delta FosB homodimer DNA binding; P13346; purified delta FosB, TAMRA-CDK5 oligo fluorescence polarization; percent of positive-control signal above neutral wells; activation, % at 25 µM; 340,000 tested, 0.99% active; AID 493131;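 active means mean activation above about 17%, with every replicate also reaching it, limit read from the data, passing the limit was not always enough; inconclusive means only one of the two conditions met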
# CAL PDZ FP-2: blocks peptide binding to the human CAL PDZ domain | Q9HD26 | purified CAL PDZ, TMR-peptide fluorescence polarization, 1 h | inhibition, % at 24.9 µM | 300,000 tested, 0.92% active | AID 602252;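 active means mean inhibition of at least 30% with at least half of replicates also reaching 30%; inconclusive means no clear call, values can overlap the other calls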;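 further: 0% = DMSO neutral control and 100% = excess unlabeled competitor peptide PRC23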
# dFosB act-2: enhances mouse delta FosB homodimer binding to DNA | AID 588690 | 2,400 tested, under 10 active | activation, % at 24.9 µM | purified delta FosB, TAMRA-CDK5 oligo fluorescence polarization; normalised: neutral wells 0, positive control 100 | shares compounds with dFosB act-1;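 active means highest replicate activation at or above 34% and every replicate reaching that threshold; inconclusive means meets only one of the two criteria; inactive means meets neither criterion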;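 further: higher polarization means more probe DNA bound by delta FosB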
# Active calls of the source: *; u = inconclusive; x = no result given. A selection: hits, their analogues and other compounds. The true share with any hit is near 2%.
SMILES,CAL PDZ FP-1,S100A4 MyoIIA,CDK5 p35 inh,C2C12 statin,dFosB act-1,CAL PDZ FP-2,dFosB act-2
COc1ccc(OCC(O)CN2CCC(CN3C(=O)c4cccc5cccc(c45)C3=O)CC2)cc1 (stereo not given),-1,4,1,x,45*,0,2
CC(C)C[C@@H](CN1CCCC1CN1C(=S)NC[C@@H]1Cc1ccccc1)N1C[C@H](Cc2ccccc2)N(CC2CCCCCC2)C1=S (stereo not given in full),x,-9,x,x,x,x,x
CC(=O)c1ccc(N(C(=O)CS(=O)CC(=O)Nc2ccc(F)cc2)C(C(=O)NC2CCCCC2)c2cccs2)cc1 (stereo not given),-2,-2,-1,x,20*,-2,1
O=C(Nc1nc(-c2ccc3ccccc3c2)cs1)c1ccc(N2C(=O)CCC2=O)cc1,-2,1,0,-29,45*,-10,-2
O=C(NCCc1ccco1)C(=O)NCC1CCCN1S(=O)(=O)c1ccccc1 (stereo not given),-4,0,2,x,-3,-3,x
CC(=O)OC[C@H]1O[C@@H](Sc2cccc3cccnc23)[C@H](OC(C)=O)[C@@H](OC(C)=O)[C@@H]1OC(C)=O,-1,x,2,x,-7,-4,x
CC(C)CN(C(=O)COC(=O)c1ccc(Br)cc1)c1c(N)n(Cc2ccccc2)c(=O)[nH]c1=O,-3,-2,2,-25,51*,-4,-1
O=C1c2cccc3cccc(c23)C(=O)N1CCCN1CCN(c2ccc(F)cc2)CC1,-2,8,0,10,46*,4,0
O=C(Nc1nccs1)c1ccc(CSc2nnnn2-c2ccccc2)cc1,-4,x,2,x,-2,x,x
CN1/C(=C\C=N\NC(=O)c2ccccc2Br)C(C)(C)c2ccccc21,-1,x,0,x,8,-9,x
C[C@@H]1CN([C@@H](C)CO)C(=O)Cc2cc(NS(=O)(=O)c3ccc(F)cc3)ccc2O[C@@H]1CN(C)Cc1ccc(C(F)(F)F)cc1,x,0,x,25,x,x,x
O=C(Nn1c(C2CCCCC2)nc2ccccc2c1=O)c1ccc([N+](=O)[O-])cc1Cl,-3,x,0,x,43*,0,3
CCOc1ccc(NC(=O)Cn2nnc(-c3ccccc3NC(=O)C3CC3)n2)cc1,-2,x,-1,-19,60*,1,1
Cc1cn(-c2cc(C(=O)Nc3ccc(C)c(NC(=O)N4CCNC4=O)c3)cc(C(F)(F)F)c2)cn1,1,-2,1,-17,56*,0,-2
CCOC(=O)c1cc2c(N)c(C(=O)c3ccc(Br)cc3)sc2[nH]c1=O,-1,1,-3,10,22*,x,0
C#CCNC(=O)C1=C[C@H](C(C)(C)C)C[C@H](OCc2ccc(CO)cc2)O1,0,-2,-1,-5,-6,-2,x
COc1cc(OC)c(-c2nc(-c3ccncc3)no2)cc1OC,-1,-9,-1,3,21*,-4,6
COc1ccc(/C=N/NC(=O)c2ccc(COc3ccccc3Cl)o2)c(OC)c1C,-1,x,1,x,-12,-7,x
COc1ccc(OCC(=O)Nc2nc3ccc(NC(C)=O)cc3s2)cc1,-1,-1,-6,x,23*,x,8
O=C(C[C@H]1CC[C@H]2[C@@H](COC[C@@H](O)CN2C(=O)c2cccnc2)O1)NCc1ccc(Cl)cc1,x,-27,x,-5,x,x,x
CSC(=NCc1cccnc1)NS(=O)(=O)c1cccs1,0,x,0,0,0,0,x
Cc1nc(SCC(=O)c2ccccc2)[nH]c(=O)c1Oc1ccc(Cl)cc1,-8,1,2,x,4,x,x
O=C(Nc1cccc(Cl)c1)Nc1ccc(Cl)cn1,-1,x,1,x,0,2,x
COc1ccc(-c2nc(C(N)=O)c3[nH]c(=O)n(-c4cccc(Cl)c4)c3n2)cc1OC,-2,x,-3,-12,29*,-4,-17
Fc1ccc(Nc2ccnc(C(F)(F)F)c2)cc1,x,3,2,-20,-2,-3,x
CC(=O)c1ccc(N2CCN(CC(O)COC(c3ccccc3)c3ccccc3)CC2)cc1 (stereo not given),-2,-7,0,24,-4,1,x
